Experimental data taken from ChEMBL document CHEMBL1255259, “Phosphorothioate-modified oligodeoxynucleotides inhibit human cytomegalovirus replication by blocking virus entry” (Antimicrob Agents Chemother, 2008).
The source made the active and inactive calls. The rule behind the calls is not given here.

Tests used:
Human alphaherpesvirus 1 [1] = assay: Antimicrobial activity against Human herpesvirus 1 infected in compound pretreated HELF assessed as inhibition of viral replication at 0.1 uM; format: functional, organism-based
Outline: (§1)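 HELF pretreated with ODN (0.1 or 1 μM) 1 h before infection with a clinical HSV-1 isolate at MOI 0.1; ODN kept in medium after 2 h adsorption. Harvest at 48 h p.i., sonication, plaque titration on Vero cells. Means ± SD of three independent experiments.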

Human betaherpesvirus 5 [2] = assay: Antimicrobial activity against Human cytomegalovirus AD169 infected in HELF assessed as inhibition of viral replication at 0.1 uM measured after 6 days post-infection; format: functional, organism-based
Human betaherpesvirus 5 [3] = assay: Antimicrobial activity against Human cytomegalovirus AD169 infected in HELF assessed as inhibition of viral replication at 1 uM measured after 6 days post-infection; format: functional, organism-based
Human betaherpesvirus 5 [4] = assay: Antimicrobial activity against 0.1 uM compound pretreated Human cytomegalovirus AD169 infected in HELF assessed as reduction in viral titer at 4 degC; format: functional, organism-based
Outline: (§2)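 HCMV AD169 (10^4 PFU) incubated with ODN at 0.1 μM at 4 or 37°C for various times; samples then diluted to bring ODN below an antivirally active level; residual infectivity titrated by plaque assay on HELF. Means ± SD of three independent experiments.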

Human betaherpesvirus 5 [5] = assay: Antimicrobial activity against Human cytomegalovirus AD169 infected in 0.1 uM compound pretreated HELF assessed as inhibition of viral replication measured after 6 days post-infection; format: functional, organism-based
Outline: (§3)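 HELF pretreated with ODN 1 h before infection with HCMV AD169 (MOI 1); ODN kept in medium after 2 h adsorption at 37°C. At 6 days p.i., cells plus supernatants sonicated and titrated by plaque assay on HELF; plaques counted microscopically, expressed as PFU/ml (log10) or % of control. IC50/IC90 by linear regression; duplicate wells, three independent experiments, means ± SD.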

Human betaherpesvirus 5 [6] = assay: Antimicrobial activity against 0.1 uM compound pretreated Human cytomegalovirus AD169 infected in HELF assessed as reduction in viral titer 37 degC; format: functional, organism-based; outline: as §2
[7] = Cytotoxicity against HELF assessed as cell viability after 6 days by MTT assay; format: cell-based; settings: human, HELF cells
Outline: (§4)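 HELF exposed to rising ODN concentrations (up to 10 μM) for 6 days; viable cells measured by MTT. CC50 taken as concentration that cuts viability to 50%.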

Human betaherpesvirus 5 [8] = assay: Antimicrobial activity against Human cytomegalovirus AD169 infected in compound pretreated HELF assessed as inhibition of viral replication measured after 6 days post-infection; format: functional, organism-based; settings: Human betaherpesvirus 5, AD169, HELF; outline: as §3
Human betaherpesvirus 5 [9] = assay: Antimicrobial activity against Human cytomegalovirus AD169 infected in 1 uM compound pretreated HELF assessed as inhibition of viral replication measured after 6 days post-infection; format: functional, organism-based; outline: as §3
[10] = Cytotoxicity against HELF assessed as cell viability by MTT assay after 6 days at <=10 uM; format: cell-based; settings: human, 144 h; outline: as §4
Human alphaherpesvirus 1 [11] = assay: Antimicrobial activity against Human herpesvirus 1 infected in compound pretreated HELF assessed as inhibition of viral replication at 1 uM; format: functional, organism-based; outline: as §1

| IC50 (Human betaherpesvirus 5 [8]) | IC90 (Human betaherpesvirus 5 [8]) | Compound | inhibition (Human alphaherpesvirus 1 [1]) | inhibition (Human betaherpesvirus 5 [2]) | inhibition (Human betaherpesvirus 5 [3]) | inhibition (Human betaherpesvirus 5 [4]) | inhibition (Human betaherpesvirus 5 [5]) | inhibition (Human betaherpesvirus 5 [6]) | CC50 at 144 h [7] | inhibition (Human betaherpesvirus 5 [9]) | Activity [10] | inhibition (Human alphaherpesvirus 1 [11]) |
| --- | --- | --- | --- | --- | --- | --- | --- | --- | --- | --- | --- | --- |
| 0.04 µM | 0.9 µM | Cc1cn([C@H]2C[C@H](OP(O)(O)=S)[C@@H](COP(O)(=S)O[C@H]3C[C@H](n4cc(C)c(=O)[nH]c4=O)O[C@@H]3COP(O)(=S)O[C@H]3[C@@H](O)[C@H](n4cnc5c(=O)[nH]c(N)nc54)O[C@@H]3COP(O)(=S)O[C@H]3[C@@H](O)[C@H](n4ccc(N)nc4=O)O[C@@H]3COP(O)(=S)O[C@H]3[C@@H](O)[C@H](n4cnc5c(N)ncnc54)O[C@@H]3COP(O)(=S)O[C@H]3[C@@H](O)[C@H](n4cnc5c(=O)[nH]c(N)nc54)O[C@@H]3COP(O)(=S)O[C@H]3C[C@H](n4cc(C)c(=O)[nH]c4=O)O[C@@H]3COP(O)(=S)O[C@H]3[C@@H](O)[C@H](n4ccc(N)nc4=O)O[C@@H]3COP(O)(=S)O[C@H]3[C@@H](O)[C@H](n4ccc(N)nc4=O)O[C@@H]3COP(O)(=S)O[C@H]3C[C@H](n4cc(C)c(=O)[nH]c4=O)O[C@@H]3COP(O)(=S)O[C@H]3C[C@H](n4cc(C)c(=O)[nH]c4=O)O[C@@H]3COP(O)(=S)O[C@H]3[C@@H](O)[C@H](n4cnc5c(=O)[nH]c(N)nc54)O[C@@H]3COP(O)(=S)O[C@H]3[C@@H](O)[C@H](n4ccc(N)nc4=O)O[C@@H]3COP(O)(=S)O[C@H]3[C@@H](O)[C@H](n4cnc5c(N)ncnc54)O[C@@H]3COP(O)(=S)O[C@H]3[C@@H](O)[C@H](n4cnc5c(=O)[nH]c(N)nc54)O[C@@H]3COP(O)(=S)O[C@H]3C[C@H](n4cc(C)c(=O)[nH]c4=O)O[C@@H]3COP(O)(=S)O[C@H]3[C@@H](O)[C@H](n4cnc5c(N)ncnc54)O[C@@H]3COP(O)(=S)O[C@H]3[C@@H](O)[C@H](n4ccc(N)nc4=O)O[C@@H]3COP(O)(=S)O[C@H]3[C@@H](O)[C@H](n4ccc(N)nc4=O)O[C@@H]3COP(O)(=S)O[C@H]3C[C@H](n4cc(C)c(=O)[nH]c4=O)O[C@@H]3CO)O2)c(=O)[nH]c1=O (stereo partly specified) | inactive | inactive | inactive | inactive | Active | inactive | > 10 µM | Active | Non-toxic | inactive |
| 0.05 µM | 0.8 µM | Cc1cn([C@H]2C[C@H](OP(O)(O)=S)[C@@H](COP(O)(=S)O[C@H]3C[C@H](n4cc(C)c(=O)[nH]c4=O)O[C@@H]3COP(O)(=S)O[C@H]3[C@@H](O)[C@H](n4cnc5c(=O)[nH]c(N)nc54)O[C@@H]3COP(O)(=S)O[C@H]3[C@@H](O)[C@H](n4ccc(N)nc4=O)O[C@@H]3COP(O)(=S)O[C@H]3C[C@H](n4cc(C)c(=O)[nH]c4=O)O[C@@H]3COP(O)(=S)O[C@H]3[C@@H](O)[C@H](n4cnc5c(=O)[nH]c(N)nc54)O[C@@H]3COP(O)(=S)O[C@H]3C[C@H](n4cc(C)c(=O)[nH]c4=O)O[C@@H]3COP(O)(=S)O[C@H]3C[C@H](n4cc(C)c(=O)[nH]c4=O)O[C@@H]3COP(O)(=S)O[C@H]3C[C@H](n4cc(C)c(=O)[nH]c4=O)O[C@@H]3COP(O)(=S)O[C@H]3C[C@H](n4cc(C)c(=O)[nH]c4=O)O[C@@H]3COP(O)(=S)O[C@H]3[C@@H](O)[C@H](n4cnc5c(=O)[nH]c(N)nc54)O[C@@H]3COP(O)(=S)O[C@H]3[C@@H](O)[C@H](n4ccc(N)nc4=O)O[C@@H]3COP(O)(=S)O[C@H]3C[C@H](n4cc(C)c(=O)[nH]c4=O)O[C@@H]3COP(O)(=S)O[C@H]3[C@@H](O)[C@H](n4cnc5c(=O)[nH]c(N)nc54)O[C@@H]3COP(O)(=S)O[C@H]3[C@@H](O)[C@H](n4ccc(N)nc4=O)O[C@@H]3COP(O)(=S)O[C@H]3C[C@H](n4cc(C)c(=O)[nH]c4=O)O[C@@H]3COP(O)(=S)O[C@H]3C[C@H](n4cc(C)c(=O)[nH]c4=O)O[C@@H]3COP(O)(=S)O[C@H]3C[C@H](n4cc(C)c(=O)[nH]c4=O)O[C@@H]3COP(O)(=S)O[C@H]3[C@@H](O)[C@H](n4cnc5c(=O)[nH]c(N)nc54)O[C@@H]3COP(O)(=S)O[C@H]3[C@@H](O)[C@H](n4ccc(N)nc4=O)O[C@@H]3COP(O)(=S)O[C@H]3C[C@H](n4cc(C)c(=O)[nH]c4=O)O[C@@H]3COP(O)(=S)O[C@H]3[C@@H](O)[C@H](n4cnc5c(=O)[nH]c(N)nc54)O[C@@H]3COP(O)(=S)O[C@H]3[C@@H](O)[C@H](n4ccc(N)nc4=O)O[C@@H]3COP(O)(=S)O[C@H]3C[C@H](n4cc(C)c(=O)[nH]c4=O)O[C@@H]3CO)O2)c(=O)[nH]c1=O (stereo partly specified) | inactive | inactive | inactive | inactive | Active | inactive | > 10 µM | Active | Non-toxic | inactive |
| 0.02 µM | 0.1 µM | Cc1cn([C@H]2C[C@H](OP(O)(=S)OC[C@H]3O[C@@H](n4ccc(N)nc4=O)[C@H](O)[C@@H]3OP(O)(=S)OC[C@H]3O[C@@H](n4cnc5c(=O)[nH]c(N)nc54)[C@H](O)[C@@H]3OP(O)(=S)OC[C@H]3O[C@@H](n4cc(C)c(=O)[nH]c4=O)C[C@@H]3OP(O)(=S)OC[C@H]3O[C@@H](n4ccc(N)nc4=O)[C@H](O)[C@@H]3OP(O)(=S)OC[C@H]3O[C@@H](n4cnc5c(=O)[nH]c(N)nc54)[C@H](O)[C@@H]3OP(O)(=S)OC[C@H]3O[C@@H](n4cc(C)c(=O)[nH]c4=O)C[C@@H]3OP(O)(=S)OC[C@H]3O[C@@H](n4cc(C)c(=O)[nH]c4=O)C[C@@H]3OP(O)(=S)OC[C@H]3O[C@@H](n4cc(C)c(=O)[nH]c4=O)C[C@@H]3OP(O)(=S)OC[C@H]3O[C@@H](n4cc(C)c(=O)[nH]c4=O)C[C@@H]3OP(O)(=S)OC[C@H]3O[C@@H](n4cnc5c(=O)[nH]c(N)nc54)[C@H](O)[C@@H]3OP(O)(=S)OC[C@H]3O[C@@H](n4cc(C)c(=O)[nH]c4=O)C[C@@H]3OP(O)(=S)OC[C@H]3O[C@@H](n4ccc(N)nc4=O)[C@H](O)[C@@H]3OP(O)(=S)OC[C@H]3O[C@@H](n4cnc5c(=O)[nH]c(N)nc54)[C@H](O)[C@@H]3OP(O)(=S)OC[C@H]3O[C@@H](n4cc(C)c(=O)[nH]c4=O)C[C@@H]3OP(O)(=S)OC[C@H]3O[C@@H](n4cc(C)c(=O)[nH]c4=O)C[C@@H]3OP(O)(=S)OC[C@H]3O[C@@H](n4cc(C)c(=O)[nH]c4=O)C[C@@H]3OP(O)(=S)OC[C@H]3O[C@@H](n4cc(C)c(=O)[nH]c4=O)C[C@@H]3OP(O)(=S)OC[C@H]3O[C@@H](n4cc(C)c(=O)[nH]c4=O)C[C@@H]3OP(O)(=S)OC[C@H]3O[C@@H](n4cc(C)c(=O)[nH]c4=O)C[C@@H]3OP(O)(=S)OC[C@H]3O[C@@H](n4cc(C)c(=O)[nH]c4=O)C[C@@H]3OP(O)(=S)OC[C@H]3O[C@@H](n4ccc(N)nc4=O)[C@H](O)[C@@H]3OP(O)(=S)OC[C@H]3O[C@@H](n4cnc5c(=O)[nH]c(N)nc54)[C@H](O)[C@@H]3OP(O)(=S)OC[C@H]3O[C@@H](n4cnc5c(N)ncnc54)[C@H](O)[C@@H]3OP(O)(O)=S)[C@@H](CO)O2)c(=O)[nH]c1=O (stereo partly specified) | inactive | inactive | inactive | inactive | Active | inactive | > 10 µM | Active | Non-toxic | inactive |
